According to ChEMBL document CHEMBL1129372, “Cyclopent[a]anthraquinones as DNA intercalating agents with covalent bond formation potential: synthesis and biological activity” (J Med Chem, 1996):
Values joined by “and” are separate entries in the source; they are usually repeats but may differ in a detail not shown here. Equal values may be shown once.

How the values were obtained:
Mus musculus [1] = assay: Anti cancer activity was tested on day10, in mice bearing Lewis lung adenocarcinoma by injecting 0.4 mg/kg dose of compound intraperitoneally and average tumor volume was calculated.; format: functional; conditions: route intraperitoneal
How it was run: (§1)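 BDF1 mice given Lewis lung carcinoma subcutaneously (footnote: 4 × 10⁶ cells; methods: 0.2 mL brei). Dosing was ip once daily for 5 days, starting day 3 after inoculation, with drug in DMSO. Controls received DMSO alone: four control mice and three mice per dose. Body weight change, mortality and tumor volume were recorded on days 7, 10 and 14. Tumor volume is given as T/C.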

Mus musculus [2] = assay: Anti cancer activity was tested on day 14, in mice bearing Lewis lung adenocarcinoma by injecting 0.8 mg/kg dose of compound intraperitoneally and average tumor volume was calculated.; format: functional; conditions: route intraperitoneal; how it was run: as §1
HL-60 = assay: Inhibition of cell growth was studied in human promyelocytic leukemic (HL-60) cells.; format: functional, cell-based
How it was run: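 HL-60 cells were exposed for 72 h and read by XTT-tetrazolium microculture assay: PMS-XTT incubation for 6 h at 37 °C, absorbance at 450 and 630 nm. Six to seven concentrations were tested. IC50 was derived by median-effect plot.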

Mus musculus [3] = assay: Anti cancer activity was tested on day10, in mice bearing Lewis lung adenocarcinoma by injecting 0.8 mg/kg dose of compound intraperitoneally and average tumor volume was calculated.; format: functional; conditions: route intraperitoneal; how it was run: as §1
DC3F/AD-II = assay: Inhibition of cell growth was studied in chinese hamster lung cells resistant to actinomycin D (DC-3F/AD-II).; format: functional, cell-based; conditions: Cricetulus griseus
How it was run: (§2)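 Monolayer solid-tumor cells were assayed by SRB protein staining using six to seven concentrations. IC50 is the concentration reducing cell density to 50% of control, derived by median-effect plot.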

Mus musculus [4] = assay: Anti cancer activity was tested on day 14, in mice bearing Lewis lung adenocarcinoma by injecting 0.4 mg/kg dose of compound intraperitoneally and a. average […] was reported.; format: functional; conditions: route intraperitoneal; how it was run: as §1
SK-BR-3 = assay: Inhibition of cell growth was studied in human mammary adenocarcinoma (SKBR-3).; format: functional, cell-based; how it was run: as §2
DC3F = assay: Inhibition of cell growth was studied in chinese hamster lung cells (DC-3F); format: functional, cell-based; conditions: Cricetulus griseus; how it was run: as §2
833K = assay: Inhibition of cell growth was studied in human teratocarcinoma (833K).; format: functional, cell-based; how it was run: as §2
Mus musculus [5] = assay: Anti cancer activity was tested on day10, in mice bearing Lewis lung adenocarcinoma by injecting 0.8 mg/kg dose of compound intraperitoneally and average weight change was reported.; format: functional; conditions: route intraperitoneal; how it was run: as §1
Mus musculus [6] = assay: (§3) Anti cancer activity was tested on day10, in mice bearing Lewis lung adenocarcinoma by injecting 0.4 mg/kg dose of compound intraperitoneally and average weight change was reported.; format: functional; conditions: route intraperitoneal; how it was run: as §1
Mus musculus [7] = assay: Anti cancer activity was tested on day 7, in mice bearing Lewis lung adenocarcinoma by injecting 0.4 mg/kg dose of compound intraperitoneally and average tumor volume was calculated.; format: functional; conditions: route intraperitoneal; how it was run: as §1
Mus musculus [8] = assay: Anti cancer activity was tested on day 14, in mice bearing Lewis lung adenocarcinoma by injecting 0.8 mg/kg dose of compound intraperitoneally and average weight change was reported.; format: functional; conditions: route intraperitoneal; how it was run: as §1
Mus musculus [9] = assay: Anti cancer activity was tested on day 7, in mice bearing Lewis lung adenocarcinoma by injecting 2.0 mg/kg dose of compound intraperitoneally and average tumor volume was calculated.; format: functional; conditions: route intraperitoneal
How it was run: (§4)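 Lewis lung carcinoma was implanted subcutaneously in BDF₁ mice at 4 × 10⁶ cells. Starting day 3, drug in DMSO was given ip once daily for 5 days; untreated controls received DMSO alone. Groups were four control mice and three mice per dose. Body weight change and average tumor volume (T/C) were recorded on days 7, 10 and 14 after treatment began.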

Mus musculus [10] = assay: Anti cancer activity was tested on day 7, in mice bearing Lewis lung adenocarcinoma by injecting 2.0 mg/kg dose of compound intraperitoneally and average weight change was reported.; format: functional; conditions: route intraperitoneal; how it was run: as §4
Mus musculus [11] = assay: Anti cancer activity was tested on day 14, in mice bearing Lewis lung adenocarcinoma by injecting 0.4 mg/kg dose of compound intraperitoneally and average […] was reported.; format: functional; conditions: route intraperitoneal; how it was run: as §4
Mus musculus [12] = assay: as §3; format: functional; conditions: route intraperitoneal; how it was run: as §4; remark: listed apart in the source

Structure (SMILES): CNC(=O)OCc1cc2c(c3c1C1NC1C3)C(=O)c1ccccc1C2=O (configuration not stated)
- Average tumor volume (Mus musculus [1]): 0.303 T/C
- Average tumor volume (Mus musculus [2]): 0.496 T/C
- IC50 (HL-60): 6.03 µM
- Average tumor volume (Mus musculus [3]): 0.205 T/C
- IC50 (DC3F/AD-II): 3.6 µM
- Average tumor volume (Mus musculus [4]): 0.529 T/C
- Average weight change (Mus musculus [4]): 2 mg/kg
- IC50 (SK-BR-3): 19.9 µM
- IC50 (DC3F): 10.4 µM
- IC50 (833K): 23.9 µM
- Average weight change (Mus musculus [5]): -0.4 g
- Average weight change (Mus musculus [6]): -0.2 mg/kg
- Tumor volume treated/control ratio (T/C) (Mus musculus [7]): 1.011 T/C and 0.529 T/C
- Average weight change (Mus musculus [8]): 0.5 g

Structure (SMILES): NC(=O)OCc1cc2c(c3c1CCC3)C(=O)c1ccccc1C2=O
- IC50 (HL-60): 123 µM

Structure (SMILES): CNC(=O)OCc1cc2c(c3c1CCC3)C(=O)c1ccccc1C2=O
- IC50 (HL-60): 274 µM

Structure (SMILES): CO[C@@]12[C@H](COC(N)=O)C3=C(C(=O)C(C)=C(N)C3=O)N1C[C@@H]1N[C@@H]12 [MITOMYCIN]
- Average tumor volume (Mus musculus [9]): 0.169 T/C
- Average tumor volume (Mus musculus [1]): 0.411 T/C
- Average tumor volume (Mus musculus [2]): 0.437 T/C
- IC50 (HL-60): 0.05 µM
- Average tumor volume (Mus musculus [3]): 0.363 T/C
- IC50 (DC3F/AD-II): 0.11 µM
- Average weight change (Mus musculus [10]): -2.7 g
- IC50 (SK-BR-3): 0.993 µM
- IC50 (DC3F): 0.082 µM
- IC50 (833K): 0.328 µM
- Average weight change (Mus musculus [5]): -1.8 g
- Average tumor volume (Mus musculus [11]): 0.515 T/C
- Average weight change (Mus musculus [11]): 0.6 g
- Tumor volume treated/control ratio (T/C) (Mus musculus [7]): 0.49 T/C and 0.356 T/C
- Average weight change (Mus musculus [12]): -1.2 g
- Average weight change (Mus musculus [8]): 0.2 g
